High-throughput results as filed in PubChem BioAssay.
ATG4B inhibitor: ATG4B protease inhibitors, primary screen, biochemical, fluorescence, uHTS; Cysteine protease ATG4B (Homo sapiens), Q9Y4P1; ATG4B cleavage of LC3-PLA2, NBD-HPC fluorescence, 1 h; inhibition, % at 8.33 µM; hit rate 0.51% among 340,000; in the data active = inhibition above about 40%
LANA-H2A inh: blockers of LANA interaction with H2A/H2B – biochemical, FP readout, HTS, primary screen. cell-free LANA-H2A/H2B peptide, fluorescence polarization. inhibition, % (test concentration not listed). hit rate 0.6% among 320,000; in the data active = inhibition mostly above about 10%, no sharp cut-off; inactive = mostly below about 6.7%
HKDC1 inh: HKDC1 hexokinase inhibitors, primary screen, biochemical, fluorescence, uHTS | Q2TB90 | recombinant HKDC1, G6PDH/diaphorase resazurin coupled fluorescence | inhibition, % at 20 µM | hit rate 0.16% among 340,000 | AID 493160, 2011;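 active = inhibition above about 35% when tested at 20 µM, limit read from the data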;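 note: plate controls were DMSO wells with enzyme for no effect and DMSO wells lacking enzyme for full effect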
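test system = in-house recombinant HK5 (HKDC1) enzyme | amount = HKDC1 at 5 µg/mL | control set = DMSO-enzyme wells negative, buffer-substituted wells positive | compound = one dose of 20 µM, 1% DMSO | schedule = reaction time 90 min, room temperature, protected from light | technique = resorufin fluorescence at 613 nm | reagent = glucose with 1 mM ATP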
Bfl-1 A1 inh: caspase 3/7 activation in MEF A1-2A-BIM cells, primary screen, A1 inhibitor project, cell-based, luminescence, HTS; AID 2462, 2010; hit rate 0.066% among 330,000; Caspase-Glo 3/7 luminescence, 3 h; percent of clofoctol response, vehicle zero; caspase activation, % (test concentration not listed);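 active = over half of replicate activation scores above 10%, or exactly half above 10 with the replicate mean above 10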
HDAC3 inhib: HDAC3 deacetylase inhibitors, primary screen, biochemical, fluorescence, cell-free homogeneous. Histone deacetylase 3 (Homo sapiens), O15379. recombinant HDAC3, fluorogenic peptide/trypsin coupled. inhibition, % at 8.3 µM. hit rate 0.15% among 320,000. AID 2718, 2010; in the data active = inhibition above about 26%, passing the limit was not always enough
AI-2 QS modul: Vibrio harveyi AI-2 quorum sensing modulators, primary screen, JMH597 strain, luminescence/OD600 ratio | Vibrio harveyi JMH597 AI-2 luminescence/OD600 ratio, 9 h; stronger effect = lower value; strain lacks LuxN and CqsS sensors; 0 = neutral-control median | activity change, % at 7.5 µM | hit rate 0.4% among 300,000 | AID 2094, 2009; in the data active = activity change below about -75%, passing the limit was not always enough;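 note: luminescence divided by OD600 gain over 9 h not by final OD600 alone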
HKDC1 act conf2: HKDC1 hexokinase activators, confirmation, biochemical, single concentration; shares compounds with HKDC1 inh; recombinant HKDC1, G6PDH/diaphorase resazurin fluorescence; stronger effect = lower value; inhibition, % at 20 µM; hit rate 14% among 740; AID 504708, 2011;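 active = inhibition at or below a set negative limit, negative inhibition meaning the enzyme was activated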
An asterisk follows results filed as active. A selection: hits, their analogues and other compounds. The true share with any hit is near 1.8%.

`O=C(CN(Cc1ccco1)C(=O)c1ccc(N2CCCC2=O)cc1)Nc1ccccc1C(F)(F)F` gave ATG4B inhibitor -7, LANA-H2A inh -7, HKDC1 inh -1, Bfl-1 A1 inh 0, HDAC3 inhib 1 and AI-2 QS modul 11.
`O/N=C/c1ccc2ccccc2n1` gave ATG4B inhibitor -1, LANA-H2A inh 9, HKDC1 inh -8, Bfl-1 A1 inh -3, HDAC3 inhib -2 and AI-2 QS modul 20.
O=C(NCCc1ccccc1)c1cnn2c(C(F)F)cc(C3CC3)nc12 was read as ATG4B inhibitor -5, LANA-H2A inh 4, HKDC1 inh 47*, Bfl-1 A1 inh -1, HDAC3 inhib 8, AI-2 QS modul 8 and HKDC1 act conf2 60.
Screening CCCCn1c(N)c(N(CC(C)C)C(=O)CCNC(=O)c2ccc([N+](=O)[O-])cc2)c(=O)[nH]c1=O returned ATG4B inhibitor -5 and HKDC1 inh -3.
`CCC1CCCCN1S(=O)(=O)c1ccc(NC(=O)c2ccncc2)cc1` (stereo not given) gave ATG4B inhibitor -14, LANA-H2A inh -1, HKDC1 inh -2, Bfl-1 A1 inh -2, HDAC3 inhib 1 and AI-2 QS modul 32.
O=C(COc1ccccc1)N1CCCCCCC1 was read as ATG4B inhibitor -11, LANA-H2A inh 8, HKDC1 inh -5, Bfl-1 A1 inh -1, HDAC3 inhib -13 and AI-2 QS modul 23.
O=S(=O)(c1cc(Cl)cc(Cl)c1O)N1CCC2(CC1)OCCO2 was read as ATG4B inhibitor 0, LANA-H2A inh -1, HKDC1 inh 34, Bfl-1 A1 inh -1, HDAC3 inhib 1, AI-2 QS modul 15 and HKDC1 act conf2 -12.
`COC(=O)c1ccc(NCc2c(O)ccc(O)c2Br)cc1Cl` gave ATG4B inhibitor -5, HKDC1 inh 45* and HKDC1 act conf2 21.
Screening Cc1n[nH]c(=O)c2c(NC(=O)CSc3nncn3C(C)C)oc(C)c12 returned ATG4B inhibitor -15, LANA-H2A inh -1, HKDC1 inh 6, Bfl-1 A1 inh 0 and HDAC3 inhib -2.
CC(=O)N1CCC(N(CCN2CCOCC2)C(=S)Nc2cc(C)ccc2C)CC1 was read as ATG4B inhibitor -12, LANA-H2A inh 3, HKDC1 inh -10, Bfl-1 A1 inh 0, HDAC3 inhib 1 and AI-2 QS modul 25.
For Cc1onc(-c2ccccc2)c1C(=O)NC(=S)NNC(=O)c1ccccc1O the results were ATG4B inhibitor -3, LANA-H2A inh 4, HKDC1 inh -45, Bfl-1 A1 inh 0, HDAC3 inhib -1, AI-2 QS modul 34 and HKDC1 act conf2 -17.
COc1ccc(OC)c(NC(=O)CSc2ccc(-c3ccco3)nn2)c1 was read as ATG4B inhibitor 2, LANA-H2A inh 0, HKDC1 inh 43*, Bfl-1 A1 inh 1, HDAC3 inhib 5, AI-2 QS modul 10 and HKDC1 act conf2 38.
`COc1ccc(NC(=O)C2Cc3cccc(OC)c3O/C2=N\O)cc1` (stereo not given) gave ATG4B inhibitor -3, LANA-H2A inh 0, HKDC1 inh 0, Bfl-1 A1 inh 0, HDAC3 inhib 0 and AI-2 QS modul -54.
`CC(=O)n1cc(N(C(=O)CCl)c2ccc(C)cc2)c2ccccc21` gave ATG4B inhibitor 7, LANA-H2A inh -1, HKDC1 inh 41*, Bfl-1 A1 inh 2, HDAC3 inhib 4, AI-2 QS modul 38 and HKDC1 act conf2 15.
`CC(=O)N1c2ccc(S(=O)(=O)NCC3CCC(C(=O)N4CCCC(C)C4)CC3)cc2CC1C` (stereo not given) gave ATG4B inhibitor 6, LANA-H2A inh 2, HKDC1 inh -2, Bfl-1 A1 inh -1, HDAC3 inhib 6 and AI-2 QS modul 4.
Screening COc1ccc(OCC(O)CN2CCc3ccccc3C2)cc1 (stereo not given) returned ATG4B inhibitor -5, LANA-H2A inh -2, HKDC1 inh -4, Bfl-1 A1 inh 0, HDAC3 inhib 8 and AI-2 QS modul 16.
For COc1cc2c(cc1OC)C(c1cc(Br)ccc1F)N(C(=O)CCl)CC2 (stereo not given) the results were ATG4B inhibitor 0, LANA-H2A inh -2, HKDC1 inh 38*, Bfl-1 A1 inh 0, HDAC3 inhib 10, AI-2 QS modul 34 and HKDC1 act conf2 19.
Screening O=c1cc(O)sc2ccccc12 returned ATG4B inhibitor -9, LANA-H2A inh 4, HKDC1 inh 43*, Bfl-1 A1 inh 0, HDAC3 inhib 9, AI-2 QS modul 54 and HKDC1 act conf2 -16.
For O=C(CN1CCOCC1)Nc1ccccc1-c1ccccc1 the results were ATG4B inhibitor -7, LANA-H2A inh 3, HKDC1 inh 0, Bfl-1 A1 inh -1, HDAC3 inhib -4 and AI-2 QS modul 10.
`CC1(C)Cc2c(c(N3CCOCC3)nc3sc4c(NCC5CCCO5)nnnc4c23)CS1` (stereo not given) gave ATG4B inhibitor -16, LANA-H2A inh 1, HKDC1 inh 45*, Bfl-1 A1 inh 0, HDAC3 inhib 4, AI-2 QS modul 41 and HKDC1 act conf2 12.
O=C(Nc1ccc(Nc2ccncc2)cc1)c1ccc(Nc2ccnc3ccc([N+](=O)[O-])cc23)cc1 was read as ATG4B inhibitor 23, HKDC1 inh 44*, AI-2 QS modul 29 and HKDC1 act conf2 -7.
`COc1cccc(NC(=O)c2nnn(CC(=O)Nc3cc(C)cc(C)c3)c2N)c1` gave ATG4B inhibitor 0, LANA-H2A inh 1, HKDC1 inh 1, Bfl-1 A1 inh 0, HDAC3 inhib -4 and AI-2 QS modul 21.
Screening CC(NNC(=S)N1CCN(c2ccccn2)CC1)c1nccc2ccccc12 (stereo not given) returned ATG4B inhibitor -3, HKDC1 inh -42 and HKDC1 act conf2 -75*.
O=C(COc1ccccc1)Nc1nnc(-c2ccc(F)cc2)o1 was read as ATG4B inhibitor 3, LANA-H2A inh 7, HKDC1 inh -4, Bfl-1 A1 inh -1, HDAC3 inhib 0 and AI-2 QS modul inconclusive.
For COc1cc(C2c3c([nH]c(=O)[nH]c3=O)Nc3ccc4ccccc4c32)cc(OC)c1OC (stereo not given) the results were ATG4B inhibitor 0, LANA-H2A inh -1, HKDC1 inh 37*, Bfl-1 A1 inh 0, HDAC3 inhib -10, AI-2 QS modul 14 and HKDC1 act conf2 44.
